# Measured values taken from ChEMBL document CHEMBL4613238, “Synthesis and biological activity of thieno[3,2-d]pyrimidines as potent JAK3 inhibitors for the treatment of idiopathic pulmonary fibrosis” (Bioorg Med Chem, 2020).
# Activity calls are given as the source filed them. No cut-off for these calls is given here.
# What was measured:
# [1] = biological target: T1, Tyrosine-protein kinase JAK3 (Homo sapiens, UniProt P52333); assay: Inhibition of recombinant human N-terminal GST-tagged JAK3 (781 to end residues) expressed in baculovirus infected Sf9 cells using poly (Glu,Tyr) 4:1 as substrate incubated for 60 mins in presence of ATP by ADP-Glo kinase assay
# T1 sequence (P52333 whole entry): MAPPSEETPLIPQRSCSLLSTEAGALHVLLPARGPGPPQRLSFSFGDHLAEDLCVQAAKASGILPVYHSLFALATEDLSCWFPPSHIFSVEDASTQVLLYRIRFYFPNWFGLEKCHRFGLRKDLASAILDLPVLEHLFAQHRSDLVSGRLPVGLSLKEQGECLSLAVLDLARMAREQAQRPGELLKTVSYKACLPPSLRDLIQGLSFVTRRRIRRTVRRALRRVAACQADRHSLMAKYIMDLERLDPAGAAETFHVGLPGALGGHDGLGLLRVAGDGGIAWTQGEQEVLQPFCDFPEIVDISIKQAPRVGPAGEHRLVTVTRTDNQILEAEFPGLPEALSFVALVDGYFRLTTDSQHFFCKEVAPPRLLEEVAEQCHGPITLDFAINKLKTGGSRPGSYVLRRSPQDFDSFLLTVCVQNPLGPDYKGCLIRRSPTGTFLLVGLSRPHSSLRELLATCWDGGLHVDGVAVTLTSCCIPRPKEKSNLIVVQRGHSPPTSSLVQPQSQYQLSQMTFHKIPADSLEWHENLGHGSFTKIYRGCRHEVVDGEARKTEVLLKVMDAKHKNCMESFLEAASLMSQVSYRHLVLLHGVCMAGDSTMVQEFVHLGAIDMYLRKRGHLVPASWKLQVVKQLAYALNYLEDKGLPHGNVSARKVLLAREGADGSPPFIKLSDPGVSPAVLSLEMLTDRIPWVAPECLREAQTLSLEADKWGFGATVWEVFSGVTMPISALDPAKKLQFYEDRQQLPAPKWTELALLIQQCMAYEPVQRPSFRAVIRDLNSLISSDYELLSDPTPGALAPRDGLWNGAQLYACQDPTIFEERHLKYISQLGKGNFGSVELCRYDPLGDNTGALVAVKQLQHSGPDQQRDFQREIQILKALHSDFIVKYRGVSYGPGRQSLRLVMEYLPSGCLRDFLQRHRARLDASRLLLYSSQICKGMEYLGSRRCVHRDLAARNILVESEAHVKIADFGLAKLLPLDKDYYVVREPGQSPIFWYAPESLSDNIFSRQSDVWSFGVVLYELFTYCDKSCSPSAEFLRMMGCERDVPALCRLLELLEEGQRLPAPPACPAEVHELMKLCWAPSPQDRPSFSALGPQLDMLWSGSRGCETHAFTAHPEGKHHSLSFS
# How it was run: (§1)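 ADP-Glo luminescent assay run at compound concentrations of 0.1, 1, 10, 100 and 1000 nM. The kinase reaction ran in 1× kinase buffer for 60 min at room temperature. ADP-Glo reagent was then added to stop the reaction and deplete ATP (40 min, RT), followed by detection reagent (30 min, RT) and a luminescence read. IC50s came from curve fitting; means of three experiments.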
# [2] = biological target: Tyrosine-protein kinase BTK (Homo sapiens, UniProt Q06187); assay: Inhibition of BTK (unknown origin) by ADP-Glo kinase assay; how it was run: as §1
# Tyrosine-protein kinase BTK, sequence (Q06187 whole entry): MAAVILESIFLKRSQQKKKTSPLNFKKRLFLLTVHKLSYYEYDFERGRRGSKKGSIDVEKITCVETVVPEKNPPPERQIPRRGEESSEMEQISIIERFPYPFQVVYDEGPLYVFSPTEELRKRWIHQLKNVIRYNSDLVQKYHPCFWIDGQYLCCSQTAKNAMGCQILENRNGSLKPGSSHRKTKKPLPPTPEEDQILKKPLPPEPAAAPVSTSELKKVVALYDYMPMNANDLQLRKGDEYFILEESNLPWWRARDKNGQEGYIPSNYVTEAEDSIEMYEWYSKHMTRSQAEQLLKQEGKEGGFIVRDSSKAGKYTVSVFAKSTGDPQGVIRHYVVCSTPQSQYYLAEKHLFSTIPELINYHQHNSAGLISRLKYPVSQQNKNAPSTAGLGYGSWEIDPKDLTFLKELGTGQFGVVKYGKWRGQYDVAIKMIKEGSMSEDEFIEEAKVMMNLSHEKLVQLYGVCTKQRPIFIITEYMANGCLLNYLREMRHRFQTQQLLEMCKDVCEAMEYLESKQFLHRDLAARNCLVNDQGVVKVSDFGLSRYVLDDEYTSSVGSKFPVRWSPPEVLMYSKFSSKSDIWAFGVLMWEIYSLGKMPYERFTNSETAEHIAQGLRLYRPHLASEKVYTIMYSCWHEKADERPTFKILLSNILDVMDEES
# [3] = Cytotoxicity against human NHBE cells assessed as reduction in cell viability by CCK8 assay; assay type: cell-based
# How it was run: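 Human bronchial epithelial (HBE) cells were tested for growth inhibition by CCK-8 assay. IC50 values are means of three separate experiments.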
# [4] = tested on: Mus musculus; assay: Antifibrotic activity against bleomycin-induced pulmonary fibrosis C57BL/6J mouse model assessed as reduction in alveolar septal swelling at 60 mg/kg, po administered via gavage qd for 14 days at 3 days post bleomycin challenge by hematoxylin and eosin staining based light microscopic analysis; assay type: functional, organism-based
# How it was run: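 Intratracheal bleomycin (33 μg) was given to female C57BL/6J mice. Oral gavage started 3 days later and continued once daily for 14 days, with 1.4% DMSO saline as vehicle; n=8. Lungs were formalin-fixed for 24 h and paraffin-embedded. 5 μm sections were H&E-stained and examined by light microscopy at 200×.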
# [5] = tested on: Mus musculus; assay: Antifibrotic activity against bleomycin-induced pulmonary fibrosis C57BL/6J mouse model assessed as reduction in lung coefficient at 30 to 60 mg/kg, po administered via gavage qd for 14 days at 3 days post bleomycin challenge; assay type: functional, organism-based
# How it was run: (§2)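 Bleomycin was given intratracheally (33 μg) to female C57BL/6J mice, 5‒6 weeks old. Daily oral gavage followed for 14 days from day 3, with 1.4% DMSO saline vehicle; n=8 per group. Fresh lungs were weighed and lung index was calculated as lung weight/body weight × 100.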
# [6] = tested on: Mus musculus; assay: Antifibrotic activity against bleomycin-induced pulmonary fibrosis C57BL/6J mouse model assessed as reduction in collagen deposition by measuring hydroxyproline content in lungs at 60 mg/kg, po administered via gavage qd for 14 days at 3 days post bleomycin challenge by hydroxyproline assay; assay type: functional, organism-based
# How it was run: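 Bleomycin model in female C57BL/6J mice: 33 μg intratracheal, then daily oral dosing for 14 days beginning on day 3, vehicle saline with 1.4% DMSO, n=8. Lungs were perfused with saline and lavaged with PBS/1 mM EDTA. The left lobe was assayed for hydroxyproline with a kit by absorbance at 550 nm; mean ± SEM.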
# [7] = tested on: Mus musculus; assay: Antifibrotic activity against bleomycin-induced pulmonary fibrosis C57BL/6J mouse model assessed as reduction in IL6 expression in plasma at 30 to 60 mg/kg, po administered via gavage qd for 14 days at 3 days post bleomycin challenge by FACSCalibur flow cytometry; assay type: functional, organism-based
# How it was run: (§3)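 Female C57BL/6J mice (5‒6 weeks, 20‒25 g) were given 33 μg bleomycin intratracheally in saline under isoflurane. From day 3 they received oral gavage once daily for 14 days, with saline containing 1.4% DMSO as vehicle; n=8 per group. Vena cava blood was heparinized and spun at 3000 rpm for 10 min, and plasma was stored at −20 °C. IL-6, IL-17A and TNF-α were measured by flow cytometry; mean ± SEM.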
# [8] = tested on: Mus musculus; assay: Antifibrotic activity against bleomycin-induced pulmonary fibrosis C57BL/6J mouse model assessed as reduction in IL17A expression in plasma at 30 to 60 mg/kg, po administered via gavage qd for 14 days at 3 days post bleomycin challenge by FACSCalibur flow cytometry; assay type: functional, organism-based; how it was run: as §3
# [9] = tested on: Mus musculus; assay: Antifibrotic activity against bleomycin-induced pulmonary fibrosis C57BL/6J mouse model assessed as reduction in TNF-alpha expression in plasma at 30 to 60 mg/kg, po administered via gavage qd for 14 days at 3 days post bleomycin challenge by FACSCalibur flow cytometry; assay type: functional, organism-based; how it was run: as §3
# [10] = tested on: Mus musculus; assay: Antifibrotic activity against bleomycin-induced pulmonary fibrosis C57BL/6J mouse model assessed as reduction in oxidative stress by measuring reduction in MDA level in plasma at 60 mg/kg, po administered via gavage qd for 14 days at 3 days post bleomycin challenge; assay type: functional, organism-based
# How it was run: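 After 33 μg intratracheal bleomycin, female C57BL/6J mice were gavaged once daily for 14 days from day 3 (vehicle saline, 1.4% DMSO; n=8). MDA was measured in heparinized plasma with a kit by absorbance at 532 nm; mean ± SEM.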
# [11] = tested on: Mus musculus; assay: Antifibrotic activity against bleomycin-induced pulmonary fibrosis C57BL/6J mouse model assessed as reduction in lung coefficient at 60 mg/kg, po administered via gavage qd for 14 days at 3 days post bleomycin challenge; assay type: functional, organism-based; how it was run: as §2
# [12] = tested on: Mus musculus; assay: Antifibrotic activity against bleomycin-induced pulmonary fibrosis C57BL/6J mouse model assessed as reduction in IL6 expression in plasma at 60 mg/kg, po administered via gavage qd for 14 days at 3 days post bleomycin challenge by FACSCalibur flow cytometry; assay type: functional, organism-based; how it was run: as §3
# [13] = tested on: Mus musculus; assay: Antifibrotic activity against bleomycin-induced pulmonary fibrosis C57BL/6J mouse model assessed as reduction in IL17A expression in plasma at 60 mg/kg, po administered via gavage qd for 14 days at 3 days post bleomycin challenge by FACSCalibur flow cytometry; assay type: functional, organism-based; how it was run: as §3
# [14] = tested on: Mus musculus; assay: Antifibrotic activity against bleomycin-induced pulmonary fibrosis C57BL/6J mouse model assessed as reduction in TNF-alpha expression in plasma at 60 mg/kg, po administered via gavage qd for 14 days at 3 days post bleomycin challenge by FACSCalibur flow cytometry; assay type: functional, organism-based; how it was run: as §3
IC50 [1] [nM],IC50 [2] [nM],SMILES,IC50 [3] [µM],Activity [4],Activity [10],also measured
90.8,> 100,C=CC(=O)Nc1cccc(Oc2nc(Nc3ccc(OCCN4CCOCC4)cc3)nc3ccsc23)c1,23.3,–,–,–
59.4,> 100,C=CC(=O)Nc1cccc(Nc2nc(Nc3ccc(CN4CCOCC4)cc3)nc3ccsc23)c1,8.27,–,–,–
66.5,–,C=CC(=O)Nc1cccc(Nc2nc(Nc3ccc(OCCOC)cc3)ncc2F)c1 [SPEBRUTINIB],–,–,–,–
–,–,COC(=O)c1ccc2c(c1)NC(=O)/C2=C(\Nc1ccc(N(C)C(=O)CN2CCN(C)CC2)cc1)c1ccccc1,–,Active,Active,Activity [5]: Active; Activity [6]: Active; Activity [7]: Active; Activity [8]: Active; Activity [9]: Active
–,–,COc1cc2ncnc(Nc3ccc(F)c(Cl)c3)c2cc1OCCCN1CCOCC1,–,Active,Active,Activity [11]: Active; Activity [12]: Active; Activity [13]: Active; Activity [14]: Active
